Measured values reported in ChEMBL document CHEMBL4130401, “Thalassosamide, a Siderophore Discovered from the Marine-Derived Bacterium Thalassospira profundimaris” (J Nat Prod, 2017).
Values after ≈ are worked out from the molar mass of the structure shown. Active and inactive are the calls of the source. The calls are words filed in the database; no cut-off is given here.

What was measured:
[1] = Metal chelating activity assessed as Fe3+-compound complex formation at 5 to 1280 uM after 3 hrs by chrome azural S assay
Outline: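 Modified CAS assay: CTAB–CAS–Fe(III) reagent in MES buffer pH 5.6 mixed 1:1 with compound or deferoxamine mesylate in water, final concentrations 1.28 mM to 5 μM; incubated 37 °C, 3 h; colour change judged visually or absorbance change recorded.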

[2] = system: Escherichia coli; assay: Antibacterial activity against Escherichia coli ATCC 25922 measured after 18 hrs by dilution susceptibility test; assay type: functional
Outline: (§1)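 Broth dilution MIC for aerobic bacteria; compound dissolved in DMSO, serially diluted to 10 concentrations (0.25–128 μg/mL); gentamicin positive control; triplicate; six untreated media controls per plate; 35 °C for 18 h; MIC = lowest concentration preventing visible growth.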

[3] = system: Pseudomonas aeruginosa; assay: Antibacterial activity against Pseudomonas aeruginosa ATCC 27853 measured after 18 hrs by dilution susceptibility test; assay type: functional; outline: as §1
[4] = system: Mus musculus; assay: Toxicity in mouse at 80 to 160 mg/kg, ip administered as single dose; assay type: organism-based; conditions: in vivo
[5] = system: Pseudomonas aeruginosa; assay: Antibiofilm activity against Pseudomonas aeruginosa ATCC 27853 at 16 to 64 ug/ml by crystal violet microtiter method; assay type: functional, organism-based
[6] = system: Pseudomonas aeruginosa; assay: Antibacterial activity against Pseudomonas aeruginosa ATCC 27853 infected in mouse assessed as reduction in bacterial load in thigh at 80 to 160 mg/kg, ip administered as single dose measured after 6 hrs by time kill assay; assay type: functional, organism-based
Outline: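 Neutropenic murine thigh infection with P. aeruginosa grown, subcultured and quantified in Mueller-Hinton broth/agar; single intraperitoneal dose (80 or 160 mg/kg) given 1 h after infection; groups of two treated and two untreated mice euthanized at 0–6 h post-dose; thigh CFU counted; mean and standard deviation from four thighs of two mice.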

[7] = system: Pseudomonas aeruginosa; assay: Antibiofilm activity against Pseudomonas aeruginosa ATCC 27853 at 16 to 64 ug/ml in presence of gentamycin by crystal violet microtiter method; assay type: functional, organism-based

| Compound | Activity [1] | MIC [2] | MIC [3] | Activity [4] | Activity [5] | MIC ([2]; ATCC 25922, 18 h) | Activity [6] | MIC ([3]; ATCC 27853, 18 h) | Activity [7] |
| --- | --- | --- | --- | --- | --- | --- | --- | --- | --- |
| CC(=O)N(O)CCCCCNC(=O)CCC(=O)N(O)CCCCCNC(=O)CCC(=O)N(O)CCCCCN | Active | – | – | – | – | – | – | – | – |
| GENTAMICIN | – | 4 µg/mL | 4 µg/mL | – | – | – | – | – | – |
| C[C@@H]1CC(=O)N(O)CCCC[C@@H](NC(=O)CCC(=O)O)C(=O)O[C@H](C)CC(=O)N(O)CCCC[C@@H](NC(=O)CCC(=O)O)C(=O)O[C@H](C)CC(=O)N(O)CCCC[C@@H](NC(=O)CCC(=O)O)C(=O)O1 | Active | – | – | Non-Toxic | inactive | 64 µg/mL (≈ 64.6 µM) | Active | 64 µg/mL (≈ 64.6 µM) | inactive |
